Assay results as given in ChEMBL document CHEMBL1157729, “Structure-activity relationship and mechanism of action studies of manzamine analogues for the control of neuroinflammation and cerebral infections” (J Med Chem, 2010).
Values after ≈ are worked out from the molar mass of the structure shown.

How the values were obtained:
Plasmodium falciparum [1] = assay: Antiplasmodial activity against chloroquine-sensitive Plasmodium falciparum D6 after 72 hrs by LDH assay; type: functional, organism-based
Vero [2] = assay: Cytotoxicity against african green monkey Vero cells up to 4.6 ug/mL after 48 hrs by neutral red assay; type: cell-based; details: chlorocebus sabaeus
Method in brief: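 Vero cells were seeded at 25,000 cells/well and incubated for 24 h, then exposed to serially diluted samples for 48 h. Viable cells were counted by Neutral Red assay, with doxorubicin as positive control. IC50 was taken from dose-response curves.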

[3] = system: Mycobacterium tuberculosis; assay: Antimycobacterial activity against Mycobacterium tuberculosis H37Rv; type: functional, organism-based
Candida albicans = assay: Antifungal activity against Candida albicans ATCC 90028; type: functional, organism-based
Method in brief: (§1)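 Broth microdilution per modified CLSI method; samples serially diluted in 20% DMSO/saline, tested in duplicate; inocula set by OD630 of suspensions in incubation broth; growth read at 630 nm before and after incubation; amphotericin B drug control.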

Cryptococcus neoformans = assay: Antifungal activity against Cryptococcus neoformans ATCC 90113; type: functional, organism-based; method in brief: as §1
[4] = system: Mycobacterium intracellulare; assay: Antimycobacterial activity against Mycobacterium intracellular ATCC 23068; type: functional, organism-based
Method in brief: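 Modified Franzblau method; samples serially diluted in 20% DMSO/saline, tested in duplicate; inoculum set by OD630; fluorescence read at 544ex/590em before and after incubation; ciprofloxacin drug control.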

Plasmodium falciparum [5] = assay: Antiplasmodial activity against chloroquine-resistant Plasmodium falciparum W2 after 72 hrs by LDH assay; type: functional, organism-based
[6] = Antineuroinflammatory activity in LPS-stimulated rat neonatal microglia assessed as inhibition of PMA-induced superoxide anion production preincubated 15 mins prior to PMA challenge measured after 70 mins; type: functional, cell-based
[7] = Antineuroinflammatory activity in LPS-stimulated rat neonatal microglia assessed as inhibition of PMA-induced TXB2 production preincubated 15 mins prior to PMA challenge measured after 70 mins; type: functional, cell-based
[8] = Antineuroinflammatory activity in LPS-stimulated rat neonatal microglia assessed as drug level causing 50% PMA-induced LDH release preincubated 15 mins prior to PMA challenge measured after 70 mins; type: functional
Method in brief: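 Neonatal rat microglia (2 × 10^5/well) primed with E. coli LPS 0.3 ng/mL for 17 h at 35.9 °C, washed with HBSS, given compound (0.01–10 μM) or DMSO 15 min, then PMA 1 μM; LDH read spectrophotometrically after 70 min; LDH50 relative to Triton X-100 (0.1%) release; duplicates.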

Vero [9] = assay: Cytotoxicity against african green monkey Vero cells after 48 hrs by neutral red assay; type: cell-based; details: chlorocebus sabaeus
Method in brief: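 Vero cells seeded at 25,000/well and grown 24 h, then exposed to serially diluted samples for 48 h. Viable cells measured by neutral red assay, with doxorubicin as positive control. IC50 taken from dose-response curves.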

[10] = Plasmodium falciparum, D6, 72 h, read-out: IC50
[11] = Plasmodium falciparum, W2, 72 h, read-out: IC50

SMILES | IC50 (Plasmodium falciparum [1]; [10]) [mg/L] | Activity (Vero [2]) | MIC [3] [mg/L] | IC50 (Candida albicans) [mg/L] | IC50 (Cryptococcus neoformans) [mg/L] | IC50 [4] [mg/L] | IC50 (Plasmodium falciparum [1]) | IC50 (Plasmodium falciparum [5]) | IC50 (Plasmodium falciparum [5]; [11]) [mg/L] | IC50 [6] [µM] | IC50 [7] [µM] | Activity [8] [µM] | IC50 (Vero [9]) [mg/L]
CC[C@@]1(O)CCCN2[C@@H](CC1)C[C@]13CN4CCCC/C=C\CC[C@](O)(C=C(c5nccc6c5[nH]c5c(O)cccc56)[C@@H]1CC4)[C@H]23 | 0.077 (≈ 0.126 µM) | Non-toxic | 1.9 (≈ 3.11 µM) | 2.5 (≈ 4.09 µM) | 6 (≈ 9.82 µM) | 0.25 (≈ 0.409 µM) |  |  |  |  |  |  | 
Oc1cccc2c1[nH]c1c(C3=C[C@@]4(O)CC/C=C\CCCCN5CC[C@@H]3[C@]3(C[C@@H]6CC[C@H](O)CCCN6[C@H]34)C5)nccc12 |  | Non-toxic | 1.7 (≈ 2.92 µM) | 15 (≈ 25.7 µM) | 10 (≈ 17.2 µM) | 1.5 (≈ 2.57 µM) | Not Active | Not Active |  |  |  |  | 
COC(=O)CCCCn1c2ccccc2c2ccnc(C3=C[C@@]4(O)CC/C=C\CCCCN5CC[C@@H]3[C@]3(C[C@@H]6/C=C\C(=O)CCCN6[C@H]34)C5)c21 | 2 (≈ 2.95 µM) | Non-toxic |  | > 20 | 15 (≈ 22.2 µM) | 20 (≈ 29.5 µM) |  |  | 2 (≈ 2.95 µM) |  |  |  | 
CN1CCc2c([nH]c3ccccc23)C1C1=C[C@@]2(O)CC/C=C\CCCCN3CC[C@@H]1[C@]1(C[C@@H]4/C=C\CCCCN4[C@H]12)C3 (some centres undefined) | 0.31 (≈ 0.547 µM) | Non-toxic | > 64 | > 20 | 6 (≈ 10.6 µM) | 0.7 (≈ 1.23 µM) |  |  | 0.44 (≈ 0.776 µM) | > 10 | 12.2 | 8 | 
O=C1CC[C@H]2C[C@]34CN5CCCC/C=C\CC[C@](O)(C=C(c6nccc7c6[nH]c6c(O)cccc67)[C@@H]3CC5)[C@@H]4N2CC/C1=C/c1ccc(F)cc1 |  | Non-toxic |  | > 20 | > 20 | > 20 | Not Active | Not Active |  |  |  |  | 
COc1ccc(/C=C2/CCN3[C@@H](CCC2=O)C[C@]24CN5CCCC/C=C\CC[C@](O)(C=C(c6nccc7c6[nH]c6c(O)cccc67)[C@@H]2CC5)[C@H]34)cc1OC |  | Non-toxic | > 64 | > 20 | > 20 | > 20 | Not Active | Not Active |  |  |  |  | 
O=C1CC[C@H]2C[C@]34CN5CCCC/C=C\CC[C@](O)(C=C(c6nccc7c6[nH]c6c(O)cccc67)[C@@H]3CC5)[C@@H]4N2CC/C1=C/c1c(Cl)cccc1Cl |  | Non-toxic | > 64 | > 20 | > 20 | > 20 | Not Active | Not Active |  |  |  |  | 
CC(=O)Oc1cccc2c1[nH]c1c(C3=C/C4=C/C/C=C\CCCCN5CC[C@@H]3[C@]3(C[C@@H]6/C=C\CCCCN6[C@@H]43)C5)nccc12 | 2.5 (≈ 4.25 µM) |  | > 64 | > 20 | > 20 | 10 (≈ 17 µM) |  |  | 3.8 (≈ 6.45 µM) |  |  |  | 
COc1ccc(/C=C2/CCN3[C@@H](CCC2=O)C[C@]24CN5CCCC/C=C\CC[C@](O)(C=C(c6nccc7c6[nH]c6c(O)cccc67)[C@@H]2CC5)[C@H]34)cc1 |  | Non-toxic | > 64 | > 20 | > 20 | > 20 | Not Active | Not Active |  |  |  |  | 
N/N=C1/CCCN2[C@@H](CC1)C[C@]13CN4CCCC/C=C\CC[C@](O)(C=C(c5nccc6c5[nH]c5c(O)cccc56)[C@@H]1CC4)[C@H]23 |  | Non-toxic | 1.9 (≈ 3.19 µM) | > 20 | 1 (≈ 1.68 µM) | 0.09 (≈ 0.151 µM) |  |  | 0.038 (≈ 0.0639 µM) |  |  |  | 
O=C1CC[C@H]2C[C@]34CN5CCCC/C=C\CC[C@](O)(C=C(c6nccc7c6[nH]c6c(O)cccc67)[C@@H]3CC5)[C@@H]4N2CC/C1=C/c1ccc([N+](=O)[O-])cc1 |  | Non-toxic | > 64 | > 20 | > 20 | > 20 | Not Active | Not Active |  |  |  |  | 
CCCCCCCCCCCCn1c2ccccc2c2ccnc(C3=C[C@@]4(O)CC/C=C\CCCCN5CC[C@@H]3[C@]3(C[C@@H]6/C=C\CCCCN6[C@H]34)C5)c21 |  | Non-toxic |  | > 20 | > 20 | > 20 | Not Active | Not Active |  |  |  |  | 
COc1cccc(/C=C2/CCN3[C@@H](CCC2=O)C[C@]24CN5CCCC/C=C\CC[C@](O)(C=C(c6nccc7c6[nH]c6c(O)cccc67)[C@@H]2CC5)[C@H]34)c1 |  | Non-toxic | > 64 | > 20 | > 20 | > 20 | Not Active | Not Active |  |  |  |  | 
O=C1CC[C@H]2C[C@]34CN5CCCC/C=C\CC[C@](O)(C=C(c6nccc7c6[nH]c6c(O)cccc67)[C@@H]3CC5)[C@@H]4N2CC/C1=C/c1ccc(Br)cc1 |  | Non-toxic | > 64 | > 20 | > 20 | > 20 | Not Active | Not Active |  |  |  |  | 
[O-][N+]12CCCC/C=C\CC[C@]3(O)C=C(c4nccc5c4[nH]c4ccccc45)[C@H](CC1)[C@]1(C[C@@H]4/C=C\CCCC[N@+]4([O-])[C@H]13)C2 |  | Non-toxic |  | > 20 | > 20 | 10 (≈ 17.2 µM) |  |  |  |  |  |  | 
CC(=O)Oc1cccc2c1[nH]c1c(C3=C[C@@]4(O)CC/C=C\CCCCN5CC[C@@H]3[C@]3(C[C@@H]6/C=C\CCCCN6[C@H]34)C5)nccc12 [8-ACETOXYMANZAMINE A] | 0.029 (≈ 0.0478 µM) |  |  |  |  |  |  |  |  |  |  |  | 670 (≈ 1100 µM)
O=[N+]([O-])c1cccc2c1[nH]c1c(C3=C[C@@]4(O)CC/C=C\CCCCN5CC[C@@H]3[C@]3(C[C@@H]6/C=C\CCCCN6[C@H]34)C5)nccc12 [8-NITROMANZAMINE A] | 0.31 (≈ 0.522 µM) | Non-toxic |  | > 20 | 4 (≈ 6.74 µM) | 0.25 (≈ 0.421 µM) |  |  | 0.41 (≈ 0.691 µM) |  |  |  | 
CC(C)CCn1c2ccccc2c2ccnc(C3=C[C@@]4(O)CC/C=C\CCCCN5CC[C@@H]3[C@]3(C[C@@H]6/C=C\CCCCN6[C@H]34)C5)c21 [9-N-ISOPENTYLMANZAMINE A] | 2.3 (≈ 3.72 µM) | Non-toxic | 128 (≈ 207 µM) | > 20 | > 20 | 6.5 (≈ 10.5 µM) |  |  | 3.8 (≈ 6.14 µM) | 3.2 | 3.2 | >10 | 
Cn1c2ccccc2c2ccnc(C3=C[C@@]4(O)CC/C=C\CCCCN5CC[C@@H]3[C@]3(C[C@@H]6/C=C\CCCCN6[C@H]34)C5)c21 [9-N-METHYLMANZAMINE A] | 1.9 (≈ 3.38 µM) | Non-toxic | > 64 | > 20 | > 20 | > 20 |  |  | 1 (≈ 1.78 µM) | > 10 | > 10 | >10 | 
O[C@]12C=C(c3nccc4c3[nH]c3ccccc34)[C@@H]3CCN(CCCC/C=C\CC1)C[C@@]31C[C@@H]3CCCCCCN3[C@H]12 [32,33-DIHYDROMANZAMINE A] |  |  | 66 (≈ 120 µM) | 9.5 (≈ 17.2 µM) | 1.5 (≈ 2.72 µM) | 0.6 (≈ 1.09 µM) |  |  | 1.8 (≈ 3.27 µM) |  |  |  | 
C[C@@H]1[C@H](O)[C@@H](C)/C=C/C=C/C=C/C=C/C=C/C=C/C=C/[C@H](O[C@@H]2O[C@H](C)[C@@H](O)[C@H](N)[C@@H]2O)C[C@@H]2O[C@](O)(C[C@@H](O)C[C@@H](O)[C@H](O)CC[C@@H](O)C[C@@H](O)CC(=O)O[C@H]1C)C[C@H](O)[C@H]2C(=O)O [AMPHOTERICIN B] |  |  |  | 0.2 (≈ 0.216 µM) |  |  |  |  |  |  |  |  | 
C1=C(c2nccc3c2[nH]c2ccccc23)[C@@H]2CCN3CCCC/C=C\C/C=C/1[C@@H]1N4CCCC/C=C\[C@H]4C[C@@]12C3 [DEHYDROMANZAMINE A] | 0.12 (≈ 0.226 µM) |  | 46 (≈ 86.7 µM) | 9.5 (≈ 17.9 µM) | 4.5 (≈ 8.48 µM) | 0.4 (≈ 0.754 µM) |  |  | 2.2 (≈ 4.14 µM) |  |  |  | 
O=CC1=C[C@@]2(O)CC/C=C\CCCCN3CC[C@@H]1[C@]1(C[C@@H]4/C=C\CCCCN4[C@H]12)C3 [IRCINAL] |  |  |  |  |  |  |  |  |  | > 10 | 0.33 | 4.6 | 
O=C1CCCN2[C@@H](CC1)C[C@]13CN4CCCC/C=C\CC[C@](O)(C=C(c5nccc6c5[nH]c5c(O)cccc56)C1CC4)[C@H]23 (some centres undefined) [MANZAMINE F] |  |  |  | 15 (≈ 25.8 µM) |  |  |  |  |  |  |  |  | 
CO[C@H]1/C=C/O[C@@]2(C)Oc3c(C)c(O)c4c(O)c(c(/C=N/N5CCN(C)CC5)c(O)c4c3C2=O)NC(=O)/C(C)=C\C=C\[C@H](C)[C@H](O)[C@@H](C)[C@@H](O)[C@@H](C)[C@H](OC(C)=O)[C@@H]1C [RIFAMPIN] |  |  | 0.09 (≈ 0.109 µM) |  |  |  |  |  |  |  |  |  | 
